Measured values taken from PubChem BioAssay.
Records with an inconclusive call do not appear. The source made the active and inactive calls.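 How the source made its calls, unless noted: active means cell viability at or below a set limit in both duplicate runs, the limit being the all-compound median minus 4 SD (cut at about 23% in these data, passing the limit was not always enough); inconclusive means no clear call, values can overlap the other calls; inactive means the rest.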

Columns and labels:
[1] = OD615 S. cerevisiae growth inhibition, permissive medium, pilot counter-assay, permissive growth control for S. cerevisiae lifespan shortening project (AID 705;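 active means growth inhibition above 25% in both replicates, a cutoff set 3 SD above the mean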); conditions: OD615, 24 h, at 10 µM, active compounds read high
Method in brief: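 System: Engineered DeaD yeast | Buffer or medium: SC raffinose/galactose permissive medium | Doses: 10 µM single dose, 0.25% DMSO | Times: 24 h exposure, 30 °C | Measured by: OD615 turbidity read | Read-out: Yeast growth inhibition indicated by reduced 24 h OD615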

[2] = Restrictive medium S. cerevisiae growth inhibition, OD615, pilot screen of yeast lifespan reduction project, restrictive growth control (AID 706;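 active means growth inhibition above a set limit, 3 SD over mean compound inhibition, in both replicates, cut at about 43% in these data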;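 further: modified DeaD lifespan yeast strain shifted to restrictive glucose medium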); conditions: OD615, 48 h, at 10 µM, active compounds read high
Method in brief: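 Assay system: engineered S. cerevisiae DeaD strain; Buffer or medium: CSMM-D glucose medium; Dosing: 10 µM compound, 0.25% DMSO; Times: cell pre-growth 4 h, compound exposure 48 h, 30 °C; Detection: absorbance (optical density) measured at 615 nm.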

[3] = viability gain of MRP-1-high H69AR cells under doxorubicin, pilot screen, MRP-1 activator project, CellTiter-Glo, duplicate (AID 807;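 active means viability increase at or above a cutoff of the median across tested compounds plus 3 SD, cut at about 8.5% in these data, passing the limit was not always enough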;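 further: compound pretreatment 18-22 h then 72 h combined with doxorubicin; 0% = doxorubicin alone and 100% = vehicle without doxorubicin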); conditions: H69AR viability with doxorubicin, CellTiter-Glo luminescence; at 10 µM; active compounds read high
[4] = growth suppression of beta-catenin knockout HCT116, pilot screen, human colon tumor cells (AID 823); conditions: CellTiter-Glo, 60 h, at 10 µM, active compounds read low;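 further: 0% = wells killed by 20 µM Hyamine and 100% = untreated DMSO cell wells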
[5] = growth suppression of PTEN-deleted HCT116, pilot screen, cell-based, HCT116 clonal line, CellTiter-Glo (AID 824;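 active means viability at or below 27.92% in each of two runs, the all-compound median minus 4 SD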;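 further: 0% = 20 µM Hyamine control and 100% = vehicle cell control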); conditions: 60 h, at 10 µM, active compounds read low
[6] = inhibitors of the yeast RAM network, pilot screen, dse1pr::URA3 reporter, 5-FOA selection (AID 869;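 active means inhibition over a set limit, the all-compound mean plus 3 SD, in both replicate runs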;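 further: 0% = DMSO wells with no growth and 100% = 10 µM 1-NA-PP1 with full growth; RAM network block rescues cells from 5-FOA so hits raise OD615 growth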); conditions: S. cerevisiae dse1pr::URA3 5-FOA growth, OD615, 2 d; at 10 µM; active compounds read high; strain carries analog-sensitive mutant Cbk1 kinase
[7] = RAM signaling pathway blockade in yeast – S. cerevisiae, Pdr1DBD-CYC8 efflux-inhibited sensitized strain, primary screen (AID 1298;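 active means RAM network inhibition above 8.4% in each of two replicates, 3 SD over the compound average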;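 further: 0% = DMSO untreated cells without growth and 100% = 10 µM 1-NA-PP1 full growth; higher means more yeast growth rescued from 5-FOA killing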); conditions: S. cerevisiae cbk1-as DSE1-URA3 strain, 5-FOA growth OD615, 2 d; at 50 µM; active compounds read high

O=C(CCn1c(=O)oc2ccccc21)NCc1ccc2c(c1)OCO2
inactive: growth inhibition [1] -11.4% | growth inhibition [2] -19.9% | viability increase [3] -2.85% | viability [4] 100% | viability [5] 91.3% | inhibition [6] 2.35% | RAM network inhibition [7] 6.04%

COc1ccccc1NC(=O)c1ccc(S(=O)(=O)N(C)C)cc1
inactive: growth inhibition [1] 0.34% | growth inhibition [2] 6.62% | viability increase [3] -0.55% | viability [4] 108% | viability [5] 105% | inhibition [6] 2.33% | RAM network inhibition [7] -1.21%

CCC(C)NC(=O)C1CCN(S(=O)(=O)c2cccc3cccnc23)CC1 (configuration not stated)
inactive: growth inhibition [1] -3.39% | growth inhibition [2] 1.06% | viability increase [3] 0.26% | viability [4] 108% | viability [5] 101% | inhibition [6] 2.05% | RAM network inhibition [7] 4.76%

CCOc1ccc(C(=O)Nn2cnnc2)cc1
inactive: growth inhibition [1] -3.16% | growth inhibition [2] -5.59% | viability increase [3] 0.25% | viability [4] 104% | viability [5] 103% | inhibition [6] 0.895% | RAM network inhibition [7] 1.85%

CCCc1cc(C(=O)Nc2sc(C)c(CC)c2C#N)no1
inactive: growth inhibition [1] -6.42% | growth inhibition [2] -11.2% | viability increase [3] 2.26% | viability [4] 102% | viability [5] 101% | inhibition [6] 1.42% | RAM network inhibition [7] 0.53%

O=c1cc(N2CCOCC2)[nH]c(=O)n1Cc1ccc(F)cc1
inactive: growth inhibition [1] 5.3% | growth inhibition [2] -2.77% | viability increase [3] 0.52% | viability [4] 95.3% | viability [5] 99.1% | inhibition [6] 1.04% | RAM network inhibition [7] -0.98%

Cc1ccc(NC(=O)C2C3C=CC4(CN(Cc5cccnc5)C(=O)C24)O3)cc1 (configuration not stated)
inactive: growth inhibition [1] 5.17% | growth inhibition [2] -7.85% | viability increase [3] -1.21% | viability [4] 74.4% | viability [5] 97.3% | inhibition [6] 0.77% | RAM network inhibition [7] 2.87%

COC(=O)c1cc(NC(=O)c2nccnc2C(=O)O)cc(C(=O)OC)c1
inactive: growth inhibition [1] -10.9% | growth inhibition [2] 3.16% | viability increase [3] -1.21% | viability [4] 90.4% | viability [5] 98% | inhibition [6] -0.12% | RAM network inhibition [7] -1.46%

CCCn1c(CNc2ccc(Br)cc2)nc2ccccc21
inactive: growth inhibition [1] -11.7% | growth inhibition [2] -9.32% | viability increase [3] -3.5% | viability [4] 88.2% | viability [5] 82.7% | inhibition [6] 1.47% | RAM network inhibition [7] 1.62%

O=C1CNC(=O)/C1=C\N1CCN(C(c2ccccc2)c2ccccc2)CC1
inactive: growth inhibition [1] 5.72% | growth inhibition [2] 9.98% | viability increase [3] -2.16% | viability [4] 99.2% | viability [5] 101% | inhibition [6] 2.48% | RAM network inhibition [7] 1.6%

Cc1ccc(C(=O)c2ccccc2C(=O)O)c(O)c1
inactive: growth inhibition [1] -15.6% | growth inhibition [2] -4.92% | viability increase [3] 0.69% | viability [4] 94.8% | viability [5] 106% | inhibition [6] 0.835% | RAM network inhibition [7] 5.69%

CCOC(=O)N1CCC(NC(=O)CS(=O)(=O)Cc2nc(-c3ccc(C)cc3)oc2C)CC1
inactive: growth inhibition [1] -20.3% | growth inhibition [2] -37.1% | viability increase [3] 0.42% | viability [4] 75.3% | viability [5] 81.3% | inhibition [6] 0.44% | RAM network inhibition [7] 0.36%

COc1ccc(OC)c(C2C(C(=O)Nc3ccccc3OC)=C(C)Nc3nc(CCCO)nn32)c1 (configuration not stated)
inactive: growth inhibition [1] 4.07% | growth inhibition [2] -1.39% | viability increase [3] -2.08% | viability [4] 98.9% | viability [5] 96.8% | inhibition [6] 3.86% | RAM network inhibition [7] 4.26%

O=C(CN1CCOc2ccccc21)NCc1ccc(F)cc1
inactive: growth inhibition [1] -29.5% | growth inhibition [2] 2.98% | viability increase [3] -5.89% | viability [4] 91.4% | viability [5] 85.8% | inhibition [6] 0.305% | RAM network inhibition [7] -0.84%

CCOCCCn1cnc2c([nH]c3cc(OC)ccc32)c1=O
inactive: growth inhibition [1] -14.1% | growth inhibition [2] -13.8% | viability increase [3] -0.55% | viability [4] 95.8% | viability [5] 96.9% | inhibition [6] 1.41% | RAM network inhibition [7] 5.51%

CC(=O)NCC(=O)N(c1ccccc1)C1(C(=O)NC2CCCCC2)CCCCC1
inactive: growth inhibition [1] -3.84% | growth inhibition [2] 6.72% | viability increase [3] -2.01% | viability [4] 103% | viability [5] 98.3% | inhibition [6] 0.165% | RAM network inhibition [7] -0.7%

CCOC(=O)c1ccc(N2CSC3=C(C#N)C(c4cccs4)CC(=O)N3C2)cc1 (configuration not stated)
inactive: growth inhibition [1] 6.68% | growth inhibition [2] 28.2% | viability increase [3] -1.48% | viability [4] 103% | viability [5] 85.3% | inhibition [6] 1.52% | RAM network inhibition [7] 2.37%

Cn1c(NC(=O)c2ccccc2Br)cc(=O)n(C)c1=O
inactive: growth inhibition [1] -9.54% | growth inhibition [2] -19.3% | viability increase [3] -3.97% | viability [4] 105% | viability [5] 94.5% | inhibition [6] 1.15% | RAM network inhibition [7] 0.36%

COc1ccc(OCC(=O)Nc2ccccc2OC)cc1
inactive: growth inhibition [1] 11.4% | growth inhibition [2] 7.31% | viability increase [3] -4.87% | viability [4] 105% | viability [5] 101% | inhibition [6] 0.82% | RAM network inhibition [7] -2.32%

Cc1ccc(-c2nc(CS(=O)CC(=O)NCc3ccccc3)c(C)o2)cc1 (configuration not stated)
inactive: growth inhibition [1] 2.69% | growth inhibition [2] -1.83% | viability increase [3] -2.84% | viability [4] 98.2% | viability [5] 89.5% | inhibition [6] 0.175% | RAM network inhibition [7] 6.78%

COCN(C#N)c1nc(OC)nc(OC)n1
inactive: growth inhibition [1] 0.79% | growth inhibition [2] 7.01% | viability increase [3] 2.98% | viability [4] 103% | viability [5] 104% | inhibition [6] -0.1% | RAM network inhibition [7] 2.34%

CCC(CC)C(=O)NCc1ccccc1OC
inactive: growth inhibition [1] 4.68% | growth inhibition [2] -4.89% | viability increase [3] -0.51% | viability [4] 99.1% | viability [5] 101% | inhibition [6] 0.98% | RAM network inhibition [7] 2.02%

COc1ccc(NC(=O)C(CC(=O)O)Cc2ccccc2)cc1 (configuration not stated)
inactive: growth inhibition [1] -17% | growth inhibition [2] -9.36% | viability increase [3] -0.09% | viability [4] 102% | viability [5] 97.9% | inhibition [6] 1.62% | RAM network inhibition [7] 5.61%

CSc1nc(C)cc(SCCO)n1
inactive: growth inhibition [1] -3.2% | growth inhibition [2] 8.15% | viability increase [3] -1.79% | viability [4] 105% | viability [5] 102% | inhibition [6] 0.695% | RAM network inhibition [7] 0.46%

COc1cc2c(cc1OC)C(C(=O)Nc1ccc3c(c1)OCCO3)C(c1cccnc1)N(C)C2=O (configuration not stated)
inactive: growth inhibition [1] -4.64% | growth inhibition [2] -22.9% | viability increase [3] -6.9% | viability [4] 85.6% | viability [5] 87.9% | inhibition [6] 1.38% | RAM network inhibition [7] -0.57%

O=C(CCN1C(=O)c2ccccc2C1=O)Nc1ccncc1
inactive: growth inhibition [1] 0.69% | growth inhibition [2] -3.13% | viability increase [3] 3.4% | viability [4] 98.5% | viability [5] 105% | inhibition [6] 1.6% | RAM network inhibition [7] 1.47%

CC1CCN(C(=O)CN2C(=O)C(=O)c3ccccc32)CC1
inactive: growth inhibition [1] 3.92% | growth inhibition [2] -0.215% | viability increase [3] -5.16% | viability [4] 100% | viability [5] 97.1% | inhibition [6] 1.33% | RAM network inhibition [7] 3.27%

CCOc1ccc(N(CC(=O)Nc2ccccc2C)S(=O)(=O)c2c(C)noc2C)cc1
active: viability [4] 15.9% | viability [5] 18.1%
inactive: growth inhibition [1] 10.9% | growth inhibition [2] 4.1% | viability increase [3] -5.61% | inhibition [6] 2.38% | RAM network inhibition [7] -0.84%

C=C1c2cc(CC)ccc2NC(=O)N1c1ccc(C)cc1
inactive: growth inhibition [1] -6.46% | growth inhibition [2] -2.23% | viability increase [3] 3.36% | viability [4] 97.9% | viability [5] 101% | inhibition [6] 0.37% | RAM network inhibition [7] 0.61%

Cc1cc2cc(CCNC(=O)CC(C)(C)C)c(=O)[nH]c2cc1C
inactive: growth inhibition [1] -11.3% | growth inhibition [2] -21% | viability increase [3] -0.18% | viability [4] 101% | viability [5] 98.7% | inhibition [6] 2.57% | RAM network inhibition [7] 5.74%

O=C(NCc1cn2ccsc2n1)c1cccs1
inactive: growth inhibition [1] -11.6% | growth inhibition [2] 2.67% | viability increase [3] -2.88% | viability [4] 95.1% | viability [5] 95.8% | inhibition [6] 1.04% | RAM network inhibition [7] 7.64%

Cc1onc(-c2ccccc2Cl)c1C(=O)Nc1ccc(OCC(=O)N2CCOCC2)cc1
inactive: growth inhibition [1] 2.78% | growth inhibition [2] 5.62% | viability increase [3] -2.3% | viability [4] 104% | viability [5] 99.5% | inhibition [6] 1.5% | RAM network inhibition [7] 5.11%

Cc1cccc(C2CC(c3ccc(F)cc3)Nc3nc(N)nn32)c1 (configuration not stated)
inactive: growth inhibition [1] -1.75% | growth inhibition [2] 18.4% | viability increase [3] 0.42% | viability [4] 92.3% | viability [5] 77.1% | inhibition [6] 0.09% | RAM network inhibition [7] 0.31%

CN(C)CCNC(=O)c1cc2c(=O)n(C)c3ccccc3c2n1C
inactive: growth inhibition [1] 0.095% | growth inhibition [2] -1.67% | viability increase [3] -5.64% | viability [4] 52.9% | viability [5] 54.4% | inhibition [6] 1.12% | RAM network inhibition [7] -0.26%

Cc1ccc(C)c(NC(=O)CSc2nnc(-c3ccccc3)n2N)c1
inactive: growth inhibition [1] -4.36% | growth inhibition [2] -8.22% | viability increase [3] -1.93% | viability [4] 109% | viability [5] 90.1% | inhibition [6] 1.5% | RAM network inhibition [7] 3.95%

CC(=O)CSc1nc2ccc(Nc3nc(N4CCOCC4)nc(N4CCOCC4)n3)cc2s1
inactive: growth inhibition [1] 15.1% | growth inhibition [2] 38.6% | viability increase [3] -5.89% | viability [4] 66.6% | viability [5] 73.5% | inhibition [6] 0.87% | RAM network inhibition [7] 7.76%
